Activity calls are given as the source filed them. The rule behind the calls is not given here.
Key:
Pseudomonas aeruginosa = assay: Antimicrobial activity against Pseudomonas aeruginosa assessed as inhibition of microbial growth at 45 uM after 24 hrs; type: functional, organism-based
Method in brief: (§1)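 Broth microdilution single-concentration read: overnight cultures diluted 1:1000, compound in DMF (≤2.0%) added, 37°C for 24 h, growth inhibition scored visually by lack of turbidity; triplicate. Gram-positives grown in TSB, Gram-negatives in LB.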

Enterococcus faecium = assay: Antimicrobial activity against Enterococcus faecium assessed as inhibition of microbial growth at 45 uM after 24 hrs; type: functional, organism-based; method in brief: as §1
Enterobacter cloacae [1] = assay: Antimicrobial activity against Enterobacter cloacae assessed as inhibition of microbial growth at 45 uM after 24 hrs; type: functional, organism-based; method in brief: as §1
Staphylococcus aureus [2] = assay: Antimicrobial activity against Staphylococcus aureus assessed as inhibition of microbial growth at 45 uM after 24 hrs; type: functional, organism-based; method in brief: as §1
Klebsiella pneumoniae [3] = assay: Antimicrobial activity against Klebsiella pneumoniae assessed as inhibition of microbial growth at 45 uM after 24 hrs; type: functional, organism-based; method in brief: as §1
Acinetobacter baumannii [4] = assay: Antimicrobial activity against Acinetobacter baumannii assessed as inhibition of microbial growth at 45 uM after 24 hrs; type: functional, organism-based; method in brief: as §1
Klebsiella pneumoniae [5] = assay: Ratio of MIC for Klebsiella pneumoniae measured after 8 cycle passage to MIC for wild type Klebsiella pneumoniae; type: functional
Acinetobacter baumannii [6] = assay: Ratio of MIC for Acinetobacter baumannii measured after 8 cycle passage to MIC for wild type Acinetobacter baumannii; type: functional
Enterobacter cloacae [7] = assay: Ratio of MIC for Enterobacter cloacae measured after 8 cycle passage to MIC for wild type Enterobacter cloacae; type: functional
Staphylococcus aureus [8] = assay: Ratio of MIC for Staphylococcus aureus measured after 8 cycle passage to MIC for wild type Staphylococcus aureus; type: functional

Structure (SMILES)	growth inhibition (GI) (Pseudomonas aeruginosa)	growth inhibition (GI) (Enterococcus faecium)	growth inhibition (GI) (Enterobacter cloacae [1])	growth inhibition (GI) (Staphylococcus aureus [2])	growth inhibition (GI) (Klebsiella pneumoniae [3])	growth inhibition (GI) (Acinetobacter baumannii [4])	Ratio (Klebsiella pneumoniae [5])	Ratio (Acinetobacter baumannii [6])	Ratio (Enterobacter cloacae [7])	Ratio (Staphylococcus aureus [8])
N=C1NC[C@H](CCCCN2C[C@@H](Cc3cccc4ccccc34)N(CCc3ccc(-c4ccccc4)cc3)C2=N)N1CCCCC1CCCCC1	Active	Active	Active	Active	Active	Active				
N=C1NC[C@H](CCCCN2C[C@H](CC3CCCCC3)N(CCc3ccc(-c4ccccc4)cc3)C2=N)N1CCc1cccc(C(F)(F)F)c1	Active	Active	Active	Active	Active	Active				
CCCC[C@H]1CN(CCCC[C@H]2CNC(=N)N2CCCCC2CCCCC2)C(=N)N1CCc1ccc(-c2ccccc2)cc1	Active	Active	Active	Active	Active	Active				
CN[C@H](CC(C)C)C(=O)N[C@H]1C(=O)N[C@@H](CC(N)=O)C(=O)N[C@H]2C(=O)N[C@H]3C(=O)N[C@H](C(=O)N[C@H](C(=O)O)c4cc(O)cc(O)c4-c4cc3ccc4O)[C@H](O)c3ccc(c(Cl)c3)Oc3cc2cc(c3O[C@@H]2O[C@H](CO)[C@@H](O)[C@H](O)[C@H]2O[C@H]2C[C@](C)(N)[C@H](O)[C@H](C)O2)Oc2ccc(cc2Cl)[C@H]1O [VANCOMYCIN]							<=128	<=128	<=128	128
N=C1NC[C@H](CCCCN2C[C@H](CC3CCCCC3)N(CCCCC3CCCCC3)C2=N)N1CCc1cccc(C(F)(F)F)c1	Active	Active	Active	Active	Active	Active				
N=C1NC[C@H](CCCCN2C[C@@H](Cc3cccc4ccccc34)N(CCCCC3CCCCC3)C2=N)N1CCCCC1CCCCC1	Active	Active	Active	Active	Active	Active				

Reference: ChEMBL document CHEMBL3421570, “Combinatorial Libraries As a Tool for the Discovery of Novel, Broad-Spectrum Antibacterial Agents Targeting the ESKAPE Pathogens” (J Med Chem, 2015)
